These results are taken from ChEMBL document CHEMBL1132554, “Inhibition of Trypanosoma cruzi trypanothione reductase by acridines: kinetic studies and structure-activity relationships” (J Med Chem, 1999).

Each structure is given as a SMILES string.

In the first assay the target is T1, Trypanothione reductase (Trypanosoma cruzi, UniProt P28593). Description: The mixed type inhibitory activity against trypanothione reductase was evaluated from Lineweaver Burk plots and Cornish-Bowdwn plots.
T1 sequence (P28593 whole entry): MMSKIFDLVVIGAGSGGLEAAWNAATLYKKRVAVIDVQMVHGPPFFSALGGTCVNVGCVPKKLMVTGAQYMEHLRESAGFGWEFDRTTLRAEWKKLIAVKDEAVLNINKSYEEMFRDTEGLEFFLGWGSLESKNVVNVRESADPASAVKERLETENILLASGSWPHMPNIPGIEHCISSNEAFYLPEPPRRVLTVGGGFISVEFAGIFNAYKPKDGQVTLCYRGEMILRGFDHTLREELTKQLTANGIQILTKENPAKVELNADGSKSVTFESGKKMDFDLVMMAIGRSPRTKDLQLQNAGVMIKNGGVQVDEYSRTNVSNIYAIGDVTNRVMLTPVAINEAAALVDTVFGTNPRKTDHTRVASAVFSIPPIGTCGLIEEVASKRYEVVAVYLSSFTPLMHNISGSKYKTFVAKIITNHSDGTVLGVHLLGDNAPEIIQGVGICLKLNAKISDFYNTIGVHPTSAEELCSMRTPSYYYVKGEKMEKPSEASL
Details: not given
Regarding `CCN(CC)CCCCSc1c2ccc(Cl)cc2nc2ccc(OC)cc12`, the Ki is 21 µM.

`CCN(CC)CCSc1c2ccc(Cl)cc2nc2ccc(OC)cc12` showed a Ki of 83 µM.

In the next assay the target is T1, Trypanothione reductase. Description: The competitive inhibitory activity against trypanothione reductase was evaluated from Lineweaver Burk plots. The note with it: read-out: Ki app. The gist of the method: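 Recombinant T. cruzi TR purified from E. coli SG5, 7–10 mU per assay, at 25 °C in 40 mM Hepes, 1 mM EDTA, pH 7.5 with 100 µM NADPH. TS2 varied without inhibitor and at two inhibitor levels. Each point was measured at least twice. Apparent Ki is the mean of Ki,slope values from Lineweaver–Burk plots at each [I].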
As for `Nc1c2ccccc2nc2cc(Cl)ccc12`, the Ki stood at 43 µM. Turning to `CCN(CC)CCCCC(C)Nc1c2ccc(Cl)cc2nc2ccc(OC)cc12` (centres undefined), the Ki turned out to be 5.5 µM. On the same count and under the same terms, in the case of `CCN(CC)CCCCC(C)Nc1c2ccccc2nc2cc(Cl)ccc12` (centres undefined) it was 11 µM; in that of `CCN(CC)CCCC(C)Nc1c2ccccc2nc2ccc(OC)cc12` (centres undefined), 27 µM; in that of `CCN(CC)CCCC(C)Nc1c2ccccc2nc2cc(Cl)ccc12` (centres undefined), 10 µM.

Take `Nc1c2c(nc3cc(Cl)ccc13)CCCC2`: the Ki is 80 µM.

Consider `COc1ccc2nc3cc(Cl)ccc3c(N)c2c1`, for which the Ki worked out at 7 µM.

As for `Nc1c2ccccc2nc2ccccc12` [AMINACRINE], the Ki turned out to be 38 µM. `CCN(CC)CCCC(C)Nc1c2ccc(Cl)cc2nc2ccc(OC)cc12` (centres undefined) [QUINACRINE]: the Ki worked out at 19 µM.

For `Nc1c2c(nc3ccccc13)CCCC2` [TACRINE], the Ki came out at 140 µM.

The target of a further assay is T1, Trypanothione reductase. Description: The mixed type inhibitory activity against trypanothione reductase was evaluated from Lineweaver Burk plots.
Details: not given
`CCN(CC)CCCCSc1c2ccc(Cl)cc2nc2ccc(OC)cc12` yielded a Ki of 67 µM. Still for that read-out and setting: as for `CCN(CC)CCSc1c2ccc(Cl)cc2nc2ccc(OC)cc12`, the figure is 37 µM.
